# Measured values from different studies.
# Each line is one published result; the experiments were not run side by side.
# Target: Activin receptor type-1 (ACVR1, Homo sapiens, UniProt Q04771)
# Residues used in one study (Q04771 21-509): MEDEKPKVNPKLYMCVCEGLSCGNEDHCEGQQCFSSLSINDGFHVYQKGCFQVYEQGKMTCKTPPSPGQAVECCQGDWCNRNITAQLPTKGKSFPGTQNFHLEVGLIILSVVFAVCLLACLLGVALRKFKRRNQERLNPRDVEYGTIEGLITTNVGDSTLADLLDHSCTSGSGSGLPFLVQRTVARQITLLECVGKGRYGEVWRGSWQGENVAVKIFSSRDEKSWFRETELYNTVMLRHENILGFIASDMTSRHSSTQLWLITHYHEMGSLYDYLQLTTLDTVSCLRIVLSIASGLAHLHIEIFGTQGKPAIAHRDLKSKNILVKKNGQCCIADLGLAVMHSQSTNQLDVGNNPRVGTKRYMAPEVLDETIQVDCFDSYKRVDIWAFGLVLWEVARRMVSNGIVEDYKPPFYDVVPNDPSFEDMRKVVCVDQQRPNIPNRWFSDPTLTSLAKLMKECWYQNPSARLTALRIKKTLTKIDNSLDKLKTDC
SMILES,assay,setting,measurement,result
CN1CCN(C(=O)c2ccc(NC(=O)Nc3ccc(N(C)c4ccnc(Nc5ccc(CS(C)(=O)=O)cc5)n4)cc3)cc2)CC1,"binding, competition with immobilised ligand",1 µM,remaining binding,28%
CCCCC(=O)Nc1ccc(-c2ccc3ncn(CCC)c(=O)c3c2)cn1,"binding, competition with immobilised ligand",0.5 µM,remaining binding,100%
COc1ccc2[nH]c3c4[nH]c5ccc(OC)cc5c4c4c(c3c2c1)C(=O)NC4=O,"binding, competition with immobilised ligand",1 µM,remaining binding,77%
C1=C/COCc2cc(ccc2OCCN2CCCC2)Nc2nccc(n2)-c2cccc(c2)COC/1,binding,0.1 µM,remaining binding,3.7%
CO[C@@H]1[C@H](N(C)C(=O)c2ccccc2)C[C@H]2O[C@]1(C)n1c3ccccc3c3c4c(c5c6ccccc6n2c5c31)C(=O)NC4,"enzyme activity, inhibitor",1 µM,inhibition,0%
CC(C)S(=O)(=O)c1ccc2nccc(Nc3ccc4sc(C5CCCC5)nc4c3)c2c1,"enzyme activity, inhibitor",1 µM,activity vs control,111%
COc1ccc2oc(-c3ccc4nc(N)oc4c3)c/c(=N\c3ccccc3NC(=O)CCN)c2c1,binding,1 µM,remaining binding,104%
C=CC(=O)N1CCC([C@@H]2CCNc3c(C(N)=O)c(-c4ccc(Oc5ccccc5)cc4)nn32)CC1,cell-free assay,1 µM,inhibition,13%
